# Calls of active or inactive are those of the source. No cut-off for these calls is given here.
# Legend:
# [1] = Drug metabolism in dog hepatocytes assessed as taurine metabolite formation by LC-MS/MS analysis; assay type: ADME, cell-based, Canis lupus familiaris, Hepatocyte
# [2] = Drug metabolism in dog hepatocytes assessed as N-dealkylation by LC-MS/MS analysis; assay type: ADME, cell-based, Canis lupus familiaris, Hepatocyte
# [3] = Drug metabolism in rat hepatocytes assessed as taurine metabolite formation by LC-MS/MS analysis; assay type: ADME, cell-based, Hepatocyte
# [4] = Drug metabolism in human hepatocytes assessed as taurine metabolite formation by LC-MS/MS analysis; assay type: ADME, cell-based, Hepatocyte
# [5] = Drug metabolism in rat hepatocytes assessed as N-dealkylation by LC-MS/MS analysis; assay type: ADME, cell-based, Hepatocyte
# [6] = Drug metabolism in human hepatocytes assessed as N-dealkylation by LC-MS/MS analysis; assay type: ADME, cell-based, Hepatocyte
# [7] = Drug metabolism in human hepatocytes assessed as glucuronidation by LC-MS/MS analysis; assay type: ADME, cell-based, Hepatocyte
# [8] = Solubility of the compound in FaSSIF; assay type: physicochemical
# [9] = Clearance in mouse hepatocytes by LC-MS/MS analysis; assay type: ADME, cell-based, Hepatocyte
# [10] = Metabolic stability in mouse liver microsomes assessed as compound hydrolysis incubated for 30 mins by LC-MS/MS analysis; assay type: ADME, Microsome; settings: read-out: Drug degradation
# Method in brief: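 Incubated 30 min with mouse or human liver microsomes. Stability reported as % metabolized.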
# Mus musculus = experiment: Hypoglycemic activity in Balb/c mouse assessed as reduction in blood glucose level at 0.03 to 3 mg/kg, po administered 60 mins prior to glucose challenge and measured at 7 to 60 mins by IPGTT; assay type: functional, organism-based; settings: dose 0.03-3 mg/kg
# Rattus norvegicus = experiment: Hypoglycemic activity in Zucker fatty diabetes mellitus rat model assessed as increase in insulin levels in plasma at 0.03 to 1 mg/kg, po administered for 21 days and measured at 10 to 60 mins post glucose challenge on day 1 by OGTT; assay type: functional, organism-based; settings: dose 0.03-1 mg/kg, time 21.0 day
# [11] = target: T1, Peroxisome proliferator-activated receptor alpha (Homo sapiens) (UniProt Q07869); experiment: Agonist activity at human Gal4-fused PPARalpha LBD expressed in African green monkey CV1 cells cotransfected with pRL-SV40 plasmid assessed as maximum efficacy measured after 24 hrs by luciferase reporter gene assay relative to control; assay type: cell-based; settings: CV-1
# T1 sequence (whole entry): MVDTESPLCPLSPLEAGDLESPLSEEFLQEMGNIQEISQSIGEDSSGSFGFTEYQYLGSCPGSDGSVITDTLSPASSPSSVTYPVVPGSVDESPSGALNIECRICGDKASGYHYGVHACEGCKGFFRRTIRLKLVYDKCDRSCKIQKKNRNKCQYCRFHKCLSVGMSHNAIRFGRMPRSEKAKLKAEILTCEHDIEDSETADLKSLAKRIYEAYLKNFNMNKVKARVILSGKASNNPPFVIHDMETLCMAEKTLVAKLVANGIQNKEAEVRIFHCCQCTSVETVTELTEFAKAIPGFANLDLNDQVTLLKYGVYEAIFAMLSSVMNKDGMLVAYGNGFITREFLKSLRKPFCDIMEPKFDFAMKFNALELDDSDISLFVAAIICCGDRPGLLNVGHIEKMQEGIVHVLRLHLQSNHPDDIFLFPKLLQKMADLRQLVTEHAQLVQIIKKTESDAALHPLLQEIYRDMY
# Method in brief: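 CV1 African green monkey kidney cells were cotransfected, in DMEM with 5% charcoal-stripped FBS, with two plasmids: an SV40-driven Gal4 DBD–PPARα or PPARδ LBD hybrid, and a 5×Gal4-element firefly luciferase reporter. Cells were replated at 15000/well for 4 h, then exposed to 0.17 nM–10 μM in half-log steps for 24 h. Luciferase was read, normalized to maximum from 10 μM reference agonist, and fit by a 4-parameter model.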
# [12] = Drug metabolism in mouse hepatocytes assessed as glucuronidation by LC-MS/MS analysis; assay type: ADME, cell-based, Hepatocyte
# [13] = target: Free fatty acid receptor 1 (Homo sapiens, UniProt O14842); experiment: Displacement of [3H]-(S)-2-(6-((2',6'-dimethyl-4'-(3-(methylsulfonyl)propoxy)biphenyl-3-yl)methoxy)-2,3-dihydrobenzofuran-3-yl)acetic acid from human recombinant full-length GPR40 expressed in human HEK293 cell membrane assessed as Koff rate measured after 2 hrs by radioligand competitive assay; assay type: cell membranes; settings: filed as agonist
# Chain of Free fatty acid receptor 1 (O14842 whole entry): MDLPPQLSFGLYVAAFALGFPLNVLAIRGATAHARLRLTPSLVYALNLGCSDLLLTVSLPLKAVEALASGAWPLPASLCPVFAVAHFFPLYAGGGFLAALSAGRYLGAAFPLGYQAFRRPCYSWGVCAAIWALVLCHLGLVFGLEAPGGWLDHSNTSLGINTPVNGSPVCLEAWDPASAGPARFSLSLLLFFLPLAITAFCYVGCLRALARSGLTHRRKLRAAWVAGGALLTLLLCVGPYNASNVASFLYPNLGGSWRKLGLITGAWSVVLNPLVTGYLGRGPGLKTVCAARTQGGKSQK
# [14] = Cmax in dog plasma at 3 mg/kg, po or 1 mg/kg, iv by LC/MS/MS analysis; assay type: ADME, organism-based, Canis lupus familiaris; design: dose 3 mg/kg
# Method in brief: (§1)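 Mice, rats and beagle dogs were dosed. Blood was collected into EDTA at set time points and processed to plasma for LC/MS/MS bioanalysis. Parameters were derived by noncompartmental analysis.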
# [15] = Oral bioavailability in rat at 3 mg/kg by LC/MS/MS analysis; assay type: ADME, organism-based; settings: in vivo
# Method in brief: (§2)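 Dosed to mice, rats or beagle dogs. Blood collected at selected time points with EDTA anticoagulant, processed to plasma and analysed by LC/MS/MS. Parameters obtained by noncompartmental analysis.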
# [16] = Cmax in mouse plasma at 3 mg/kg, po or 1 mg/kg, iv by LC/MS/MS analysis; assay type: ADME, organism-based; design: dose 3 mg/kg; method in brief: as §1
# [17] = Clearance in dog plasma at 3 mg/kg, po or 1 mg/kg, iv by LC/MS/MS analysis; assay type: ADME, organism-based, Canis lupus familiaris; method in brief: as §1
# [18] = Elimination half-life in mouse plasma at 3 mg/kg, po or 1 mg/kg, iv by LC/MS/MS analysis; assay type: ADME, organism-based; method in brief: as §2
# [19] = Cmax in rat plasma at 3 mg/kg, po or 1 mg/kg, iv by LC/MS/MS analysis; assay type: ADME, organism-based; design: dose 3 mg/kg; method in brief: as §1
# [20] = Tmax in mouse at 3 mg/kg, po or 1 mg/kg, iv by LC/MS/MS analysis; assay type: ADME, organism-based; settings: in vivo; method in brief: as §2
# [21] = Half-life in rat at 3 mg/kg, po or 1 mg/kg, iv by LC/MS/MS analysis; assay type: ADME, organism-based; settings: in vivo; method in brief: as §2
# [22] = Drug metabolism in dog feces assessed as metabolite formation by LC-MS/MS analysis; assay type: ADME, tissue-based, Canis lupus familiaris
# [23] = Elimination half-life in dog plasma at 3 mg/kg, po or 1 mg/kg, iv by LC/MS/MS analysis; assay type: ADME, organism-based, Canis lupus familiaris; method in brief: as §2
# [24] = Oral bioavailability in dog at 3 mg/kg by LC/MS/MS analysis; assay type: ADME, organism-based, Canis lupus familiaris; settings: in vivo; method in brief: as §2
# [25] = Oral bioavailability in mouse at 3 mg/kg by LC/MS/MS analysis; assay type: ADME, organism-based; settings: in vivo; method in brief: as §2
# [26] = Tmax in rat at 3 mg/kg, po or 1 mg/kg, iv by LC/MS/MS analysis; assay type: ADME, organism-based; settings: in vivo; method in brief: as §2
# [27] = Volume of distribution at steady state in dog at 3 mg/kg, po or 1 mg/kg, iv by LC/MS/MS analysis; assay type: ADME, organism-based, Canis lupus familiaris; settings: in vivo, read-out: Vdss; method in brief: as §2
# [28] = Tmax in dog at 3 mg/kg, po or 1 mg/kg, iv by LC/MS/MS analysis; assay type: ADME, organism-based, Canis lupus familiaris; settings: in vivo; method in brief: as §2
# [29] = Elimination half-life in rat plasma at 3 mg/kg, po or 1 mg/kg, iv by LC/MS/MS analysis; assay type: ADME, organism-based; settings: read-out: beta t1/2 (converted); method in brief: as §2
# [30] = Half-life in mouse at 3 mg/kg, po or 1 mg/kg, iv by LC/MS/MS analysis; assay type: ADME, organism-based; settings: in vivo; method in brief: as §2
# [31] = Half-life in dog at 3 mg/kg, po or 1 mg/kg, iv by LC/MS/MS analysis; assay type: ADME, organism-based, Canis lupus familiaris; settings: in vivo; method in brief: as §2
# [32] = Clearance in mouse plasma at 3 mg/kg, po or 1 mg/kg, iv by LC/MS/MS analysis; assay type: ADME, organism-based; method in brief: as §1
SMILES,Drug metabolism [1],Drug metabolism [2],Drug metabolism [3],Drug metabolism [4],Drug metabolism [5],Drug metabolism [6],Drug metabolism [7],solubility [8],CLH [9],metabolised at 0.5 h [10],Activity (Mus musculus),Activity (Rattus norvegicus),Emax [11],Drug metabolism [12],K [13],Cmax [14],bioavailability [15],Cmax [16],clearance [17],half-life [18],also measured
CC#C[C@@H](CC(=O)O)c1ccc(OCc2ccc(CN3CCC4(C=Cc5ccccc54)CC3)s2)cc1,Metabolite_Detected,Metabolite_Detected,Metabolite_Detected,Metabolite_Detected,Metabolite_Detected,Metabolite_Detected,Metabolite_Detected,–,–,–,–,–,–,–,–,–,–,–,–,–,–
CC#C[C@@H](CC(=O)O)c1ccc(OCc2ccc(CN3CCC4(C=Cc5ccccc54)CC3)cc2)cc1 [LY2881835],–,–,–,–,–,–,–,7 µg/mL,0.09 h⁻¹,79%,Active,Active,4%,Metabolite_Detected,0.00822 min⁻¹,–,–,–,–,–,–
CC#C[C@@H](CC(=O)O)c1ccc(OCc2ccc(CN3CCCc4cccc(OC)c43)s2)cc1,–,–,–,–,–,–,–,35 µg/mL,< 0.05 h⁻¹,38%,Active,Active,4%,Metabolite_Detected,–,2290 ng/mL,95%,552 ng/mL,4.6 mL/min/kg,4.2 h,Cmax [19]: 4140 ng/mL; Tmax [20]: 1 h; half-life [21]: 5.6 h; Drug metabolism [22]: Metabolite_Notdetected; half-life [23]: 4.4 h; bioavailability [24]: 55%; bioavailability [25]: 62%; Tmax [26]: 0.6 h; Vd [27]: 1 L/kg; Tmax [28]: 0.5 h; half-life [29]: 5.6 h; half-life [30]: 4.2 h; half-life [31]: 4.4 h; clearance [32]: 15.4 mL/min/kg
O=C(O)CCc1ccc(OCc2ccc(CN3CCC4(C=Cc5ccccc54)CC3)cc2)cc1F,–,–,–,–,–,–,–,–,–,–,–,–,–,–,0.0866 min⁻¹,–,–,–,–,–,–
CC#C[C@@H](CC(=O)O)c1ccc(OCc2ccc(CN3CCC4(CCc5ccccc54)CC3)s2)cc1,Metabolite_Detected,Metabolite_Detected,Metabolite_Detected,Metabolite_Detected,Metabolite_Detected,Metabolite_Detected,Metabolite_Detected,6 µg/mL,0.1 h⁻¹,98%,Active,Active,4%,Metabolite_Detected,–,1100 ng/mL,46%,184 ng/mL,2.2 mL/min/kg,1.7 h,Cmax [19]: 829 ng/mL; Tmax [20]: 2 h; half-life [21]: 1.6 h; Drug metabolism [22]: Metabolite_Notdetected; half-life [23]: 3.8 h; bioavailability [24]: 17%; bioavailability [25]: 21%; Tmax [26]: 0.5 h; Vd [27]: 0.2 L/kg; Tmax [28]: 2 h; half-life [29]: 2 h; half-life [30]: 1.7 h; half-life [31]: 3.8 h; clearance [32]: 9.3 mL/min/kg
